Values after ≈ are worked out from the molar mass of the structure shown.
Legend:
[1] = Tmax in Wistar rat at 2.38 mg/kg, po measured up to 4 hrs post dose; format: ADME, organism-based; details: in vivo
[2] = Efflux ratio of passive permeability in MDCK2-MDR1 cells transduced with BacMam2-BCRP at 3 uM after 90 mins by Transwell assay; format: ADME, cell-based, Canis lupus familiaris, MDCK-MDR1; details: dog
Summary of the method: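 MDCKII-MDR1 cells transduced with BacMam2-BCRP in Transwells. Compound at 3 μM was measured in duplicate, A→B and B→A, after 90 min, with and without 5 μM GF120918. ER = B→A/A→B permeability without inhibitor. System qualified with amprenavir and dantrolene ERs.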

[3] = Oral bioavailability in Wistar rat at 2.38 mg/kg measured up to 4 hrs after dose; format: ADME, organism-based; details: in vivo
[4] = Passive permeability in MDCK2-MDR1 cells transduced with BacMam2-BCRP at 3 uM after 90 mins by Transwell assay; format: ADME, cell-based, Canis lupus familiaris, MDCK-MDR1; details: dog; read-out: permeability
Summary of the method: (§1)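 MDCKII-MDR1 cells transduced with BacMam2-BCRP and grown in Transwells. Compound at 3 μM, in duplicate, was incubated 90 min A→B (and B→A) with and without GF120918 (5 μM, dual P-gp/BCRP inhibitor). Passive permeability (Pexact, nm/s) was calculated by an equation from earlier work. The permeability ratio is A→B permeability with GF120918 over A→B permeability without it.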

[5] = Solubility of compound in fasted state simulated intestinal fluid measured after 4 hrs; format: physicochemical
Summary of the method: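 Solubility in FaSSIF, read after 4 h incubation.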

[6] = Fraction unbound in Han-Wistar SOA rat model brain at 2 mg/kg administered via oral gavage by UPLC/MS/MS analysis; format: ADME, organism-based
[7] = molecular target: T1, C-X-C chemokine receptor type 2 (Homo sapiens, UniProt P25025); assay: Antagonist activity at CXCR2 in human whole blood assessed as inhibition of GROalpha-stimulated CD11b upregulation preincubated for 15 mins followed by GROalpha stimulation measured after 15 mins by FITC-staining based FACS analysis
T1 sequence (P25025 whole entry): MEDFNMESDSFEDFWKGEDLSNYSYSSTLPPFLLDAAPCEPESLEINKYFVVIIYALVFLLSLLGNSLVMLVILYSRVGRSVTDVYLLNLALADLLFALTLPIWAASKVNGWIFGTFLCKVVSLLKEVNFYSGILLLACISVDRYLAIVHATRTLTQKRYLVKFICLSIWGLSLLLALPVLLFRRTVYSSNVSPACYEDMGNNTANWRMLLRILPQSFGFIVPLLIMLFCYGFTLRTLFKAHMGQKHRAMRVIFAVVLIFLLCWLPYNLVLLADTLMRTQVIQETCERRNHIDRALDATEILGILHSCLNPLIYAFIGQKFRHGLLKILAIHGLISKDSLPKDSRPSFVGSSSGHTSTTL

[8] = Fraction unbound in Han-Wistar SOA rat model blood at 2 mg/kg administered via oral gavage by UPLC/MS/MS analysis; format: ADME, organism-based
[9] = Volume of distribution at steady state in Wistar rat at 1.01 mg/kg, iv measured up to 4 hrs post dose; format: ADME, organism-based; details: in vivo, read-out: Vdss
[10] = Clearance in Wistar rat blood at 1.01 mg/kg, iv measured up to 4 hrs post dose; format: ADME, organism-based
Rattus norvegicus [11] = assay: Dose normalized AUC (0 to infinity) in Wistar rat at 1.01 mg/kg, iv measured up to 4 hrs post dose; format: ADME, organism-based; details: in vivo
Brain = assay: Dose normalized AUC (0 to 7 hrs) in Han-Wistar SOA rat model brain at 2 mg/kg administered via oral gavage by UPLC/MS/MS analysis; format: ADME, organism-based; details: in vivo
Summary of the method: (§2)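 Male Han-Wistar rats were given 2 mg/kg by oral gavage as a suspension in DMSO:1% methylcellulose (1:99). Blood (cardiac puncture, EDTA-K2, under isoflurane) and brains were collected at 0.25–7 h. Brain was homogenised in 3-fold PBS, samples were protein-precipitated and quantified by UPLC/MS/MS.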

Rattus norvegicus [12] = assay: Dose normalized AUC (0 to infinity) in Wistar rat at 2.38 mg/kg, po measured up to 4 hrs post dose; format: ADME, organism-based; details: in vivo
[13] = Ratio of brain dose normalized AUC (0 to 7 hrs) to […] dose normalized AUC (0 to 7 hrs), Kp of the compound in Han-Wistar SOA rat model at 2 mg/kg administered via oral gavage by UPLC/MS/MS analysis; format: ADME, organism-based
Summary of the method: (§3)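 Male Han-Wistar rats given a single 2 mg/kg oral gavage as a suspension in DMSO:1% methylcellulose (1:99). Blood was taken by cardiac puncture under isoflurane at 0.25–7 h, diluted 1:3 with water, and brains were homogenized in 3-fold PBS. Samples were extracted by acetonitrile protein precipitation and quantified by UPLC/MS/MS. Kp = brain DNAUC0-7h/blood DNAUC0-7h; Kp,uu = Kp×Fu,br/Fu,bl.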

[14] = Elimination half life in Wistar rat at 1.01 mg/kg, iv measured up to 4 hrs post dose; format: ADME, organism-based; details: in vivo, read-out: beta t1/2 (converted)
[15] = molecular target: T1, C-X-C chemokine receptor type 2; assay: Antagonist activity at TEV protease cleavage site linked GAL4-VP16-fused recombinant human CXCR2 expressed in cells assessed as inhibition of […] human CXCL1-stimulated beta-arrestin recruitment by CCF4-AM-fluorescence based FRET assay; format: cell-based; details: read-out: pIC50 (converted)
Summary of the method: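 Stable cell line expressing recombinant human CXCR2 linked to a TEV site and Gal4-VP16. Cells were starved 24 h at 37 °C, 5% CO2, then resuspended at ~200,000 cells/mL. They were given compound in DMSO (concentration-response), stimulated with 80 nM hCXCL1 and incubated overnight at 37 °C. CCF4-AM substrate was then added for 2 h at RT in the dark.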

[16] = Cmax in Wistar rat at 2.38 mg/kg, po measured up to 4 hrs post dose; format: ADME, organism-based; design: dose 2.38 mg/kg, route oral; details: in vivo
Blood = assay: Dose normalized AUC (0 to 7 hrs) in Han-Wistar SOA rat model blood at 2 mg/kg administered via oral gavage by UPLC/MS/MS analysis; format: ADME, organism-based; details: in vivo; summary of the method: as §2
[17] = Unbound brain-to-blood concentration ratio in Han-Wistar SOA rat model at 2 mg/kg administered via oral gavage by UPLC/MS/MS analysis; format: ADME, organism-based; details: read-out: K(p,uu,brain); summary of the method: as §3
[18] = Ratio of passive permeability in presence of dual P-gp/BCRP inhibitor GF120918 to absence of GF120918 in MDCK2-MDR1 cells transduced with BacMam2-BCRP at 3 uM after 90 mins by Transwell assay; format: ADME, cell-based, Canis lupus familiaris; details: dog, mdck2-mdr1, 1.5 h; summary of the method: as §1

Compound | Tmax [1] [h] | efflux ratio at 1.5 h, 3 µM [2] | bioavailability [3] [%] | Papp at 1.5 h, 3 µM [4] [×10⁻⁶ cm/s] | solubility at 4 h [5] [µg/mL] | fraction unbound [6] | IC50 [7] [nM] | fraction unbound [8] | Vd [9] [L/kg] | clearance [10] [mL/min/kg] | AUC/dose (Rattus norvegicus [11]) [ng·h/mL/mg/kg] | AUC/dose (Brain) [ng·h/g/mg/kg] | AUC/dose (Rattus norvegicus [12]) [ng·h/mL/mg/kg] | Kp [13] | half-life [14] [min] | IC50 [15] [nM] | Cmax [16] [ng/mL] | AUC/dose (Blood) [ng·h/mL/mg/kg] | Kp uu [17] | Ratio [18]
CC1=CCC[C@H]1NC(=O)Nc1ccc(Cl)c(S(=O)(=O)C(C)(C)[C@H]2CCOC2)c1O |  | 2.2 |  | 33.1 | 25.2 (≈ 56.9 µM) | 0.033 | 316 | 0.016 |  |  |  | 13.4 |  | 0.21 |  | 1.58 |  | 63.8 | 0.42 | 
CC1=CCC[C@H]1NC(=O)Nc1ccc(Cl)c(S(=O)(=O)C(C)(C)C)c1O |  |  |  | 36.4 | 1.2 (≈ 3.1 µM) |  | 316 |  |  |  |  |  |  |  |  | 1 |  |  |  | 1.5
CC1=CCC[C@H]1NC(=O)Nc1ccc(Cl)c(S(=O)(=O)[C@H]2C[C@H](N3CCCC3)C2)c1O |  |  |  | 20.5 | 758 (≈ 1670 µM) | 0.114 | 100 | 0.0065 |  |  |  | 296 |  | 0.03 |  |  |  | 11721 |  | 2.8
CC1=CCC[C@H]1NC(=O)Nc1ccc(Cl)c(S(=O)(=O)C(C)(F)F)c1O |  |  |  | 34.8 | 50.8 (≈ 129 µM) | 0.051 | 631 | 0.0065 |  |  |  | 243 |  | 0.06 |  |  |  | 4331 |  | 2.4

Next, values leading:

Tmax [1] [h] | efflux ratio at 1.5 h, 3 µM [2] | bioavailability [3] [%] | Papp at 1.5 h, 3 µM [4] [×10⁻⁶ cm/s] | solubility at 4 h [5] [µg/mL] | fraction unbound [6] | IC50 [7] [nM] | fraction unbound [8] | Vd [9] [L/kg] | clearance [10] [mL/min/kg] | AUC/dose (Rattus norvegicus [11]) [ng·h/mL/mg/kg] | AUC/dose (Brain) [ng·h/g/mg/kg] | AUC/dose (Rattus norvegicus [12]) [ng·h/mL/mg/kg] | Kp [13] | half-life [14] [min] | IC50 [15] [nM] | Cmax [16] [ng/mL] | AUC/dose (Blood) [ng·h/mL/mg/kg] | Kp uu [17] | Ratio [18] | Compound
2.5 | 0.87 | 88 | 65.4 | 3 (≈ 7.41 µM) | 0.034 | 100 | 0.011 | 2.2 | 15.7 | 1071 | 97 | 961 | 0.16 | 150 | 0.631 | 292 | 614 | 0.48 |  | CC1=CCC[C@H]1NC(=O)Nc1ccc(Cl)c(S(=O)(=O)C(C)(C)CF)c1O
 |  |  | 9 | 686 (≈ 1820 µM) | 0.116 | 158 | 0.034 |  |  |  | 73 |  | 0.03 |  |  |  | 2575 |  | 4 | CC1=CCC[C@H]1NC(=O)Nc1ccc(C#N)c(S(=O)(=O)C(C)(C)C)c1O
 |  |  | 3 | 408 (≈ 916 µM) |  | 1000 |  |  |  |  |  |  |  |  | 0.158 |  |  |  | 4.3 | CC1=CCC[C@H]1NC(=O)Nc1ccc(C#N)c(S(=O)(=O)C(C)(C)CC(F)(F)F)c1O
 |  |  | 33.9 | 3.4 (≈ 7.71 µM) | 0.021 |  | 0.007 |  |  |  | 107 |  | 0.2 |  | 0.501 |  | 535 | 0.59 | 1.6 | CC1=CCC[C@H]1NC(=O)Nc1ccc(Cl)c(S(=O)(=O)C(C)(C)C(F)(F)F)c1O
